ChEMBL document CHEMBL5038610, “Ligand-based rational design, synthesis and evaluation of novel potential chemical chaperones for opsin” (Eur J Med Chem, 2021)
The source made the active and inactive calls. The rule behind the calls is not given here.

tested on: U2OS; test: Effect on His-tagged human P23H rhodopsin expressed in U2OS cells assessed as increase localization of P23H rhodopsin using […] as substrate at 17 uM incubated for overnight and measured by immunofluorescence microscopy analysis; type: cell-based; settings: time 12.0 hrs
Summary of the method: (§1)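 U2OS cells stably carrying C-terminal His-tagged human P23H rhodopsin, grown on polylysine coverslips. Incubated overnight in the dark with 1 μg/mL tetracycline plus compound at 17 or 20 μM (DMSO ≤0.1%); 9-cis-retinal at 5 μM serves as control. Cells fixed in 4% PFA. Surface rhodopsin stained with RetP1 before permeabilisation, total rhodopsin with anti-His after 0.1% Triton. Epifluorescence imaging, 3 independent experiments.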

Row | Compound | Activity
1 | CC1=C(CNc2ccc(C#N)cc2)C(C)(C)CCC1 | Active
2 | O=Cc1ccc(COC(=O)c2cc(C(F)(F)F)cc(C(F)(F)F)c2)cc1 | Active
3 | O=C(O)c1ccc(COC(=O)c2cc(C(F)(F)F)cc(C(F)(F)F)c2)cc1 | Active

tested on: ARPE-19; test: Cytotoxicity against human ARPE-19 cells assessed as reduction in cell viability at 25 uM measured after 24 hrs by Cell-titre blue assay; type: toxicity, cell-based; settings: arpe-19, 24 h
Summary of the method: (§2)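 HepG2 (DMEM) or ARPE-19 (DMEM/F12) cells seeded at 1 × 10⁴ per well. Next day given medium with 2% FBS and 1 g/L glucose containing 25 μM compound, for 24 h at 37 °C. CellTiter Blue then added for 4 h; fluorescence read at 560/590 nm. Viability expressed as % of DMSO-treated cells; at least three independent measurements.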

Row | Compound | Activity
4 | CC(=O)/C=C/C1=C(C)CCCC1(C)C [BETA-IONONE] | Non-Toxic
5 | NC(=O)c1ccc(N2CCN(C(=O)c3cc(C(F)(F)F)cc(C(F)(F)F)c3)CC2)cc1 | Non-Toxic
6 | O=Cc1ccc(COC(=O)c2cc(C(F)(F)F)cc(C(F)(F)F)c2)cc1 | Non-Toxic
7 | O=C(O)c1ccc(COC(=O)c2cc(C(F)(F)F)cc(C(F)(F)F)c2)cc1 | Non-Toxic
8 | O=Cc1ccc(N2CCN(C(=O)c3cc(C(F)(F)F)cc(C(F)(F)F)c3)CC2)cc1 | Non-Toxic
9 | Cc1cccc(C)c1N1CCN(C(=O)c2ccc(C(N)=O)cc2)CC1 | Non-Toxic
10 | Cc1cccc(C)c1NC(=O)/C=C/c1ccc(C=O)cc1 | Non-Toxic
11 | CC1=C(/C=C/C(C)N2CCc3cc(C=O)ccc3C2)C(C)(C)CCC1 (stereo unspecified) | Non-Toxic
12 | C=CC(=O)Nc1ccc(CNC(=O)c2c(C)cccc2C)cc1 | Non-Toxic
13 | O=Cc1ccc(C(=O)N2CCN(c3cc(C(F)(F)F)cc(C(F)(F)F)c3)CC2)cc1 | Non-Toxic

tested on: U2OS; test: Effect on His-tagged human P23H rhodopsin expressed in U2OS cells assessed as increase localization of P23H rhodopsin using […] as substrate at 17 to 20 uM incubated for overnight and measured by immunofluorescence microscopy analysis; type: functional, cell-based; settings: dose 17-20 µM, time 12.0 hrs; summary of the method: as §1

Row | Compound | Activity
14 | C=C(C(=O)Nc1ccc(NC(=O)c2c(C)cccc2C)cc1)C(F)(F)F | Active
15 | Cc1cccc(C)c1/C=C/C(=O)NCc1ccc(C(=O)O)cc1 | Active
16 | NC(=O)c1ccc(N2CCN(C(=O)c3cc(C(F)(F)F)cc(C(F)(F)F)c3)CC2)cc1 | Active
17 | C=CC(=O)Nc1ccc(NC(=O)c2cc(C(F)(F)F)cc(C(F)(F)F)c2)cc1 | Active
18 | CC1=C(CNc2ccc(C(N)=O)cc2)C(C)(C)CCC1 | Active
19 | CC1=C(/C=C/C(=O)N2CCC(NC=O)CC2)C(C)(C)CCC1 | Active
20 | CC1=C(/C=C/C(=O)N2CCC(C(N)=O)CC2)C(C)(C)CCC1 | Active
21 | O=Cc1ccc(N2CCN(C(=O)c3cc(C(F)(F)F)cc(C(F)(F)F)c3)CC2)cc1 | Active
22 | Cc1cccc(C)c1NC(=O)/C=C/c1ccc(C=O)cc1 | Active
23 | Cc1cccc(C)c1C(=O)N1CCN(c2ccc(C(=O)O)cc2)CC1 | Active
24 | CC1=C(CNc2ccc(C(=O)O)cc2)C(C)(C)CCC1 | Active
25 | C=CC(=O)Nc1ccc(NC(=O)c2c(C)cccc2C)cc1 | Active
26 | Cc1cccc(C)c1N1CCN(C(=O)c2ccc(C#N)cc2)CC1 | Active
27 | O=Cc1ccc(C(=O)N2CCN(c3cc(C(F)(F)F)cc(C(F)(F)F)c3)CC2)cc1 | Active

tested on: not listed separately; test: Half life of compound; type: physicochemical; settings: not given

Row | Compound | half-life
28 | CC(=O)/C=C/C1=C(C)CCCC1(C)C [BETA-IONONE] | 3.6 min

tested on: HepG2; test: Cytotoxicity against human HepG2 cells assessed as reduction in cell viability at 25 uM measured after 24 hrs by Cell-titre blue assay; type: toxicity, cell-based; settings: hepg2, 24 h; summary of the method: as §2

Row | Compound | Activity
29 | CC(=O)/C=C/C1=C(C)CCCC1(C)C [BETA-IONONE] | Non-Toxic
30 | NC(=O)c1ccc(N2CCN(C(=O)c3cc(C(F)(F)F)cc(C(F)(F)F)c3)CC2)cc1 | Non-Toxic
31 | CC1=C(CNc2ccc(C#N)cc2)C(C)(C)CCC1 | 25%
32 | O=Cc1ccc(COC(=O)c2cc(C(F)(F)F)cc(C(F)(F)F)c2)cc1 | Non-Toxic
33 | O=C(O)c1ccc(COC(=O)c2cc(C(F)(F)F)cc(C(F)(F)F)c2)cc1 | Non-Toxic
34 | O=Cc1ccc(N2CCN(C(=O)c3cc(C(F)(F)F)cc(C(F)(F)F)c3)CC2)cc1 | Non-Toxic
35 | Cc1cccc(C)c1N1CCN(C(=O)c2ccc(C(N)=O)cc2)CC1 | Non-Toxic
36 | Cc1cccc(C)c1NC(=O)/C=C/c1ccc(C=O)cc1 | Non-Toxic
37 | CC1=C(/C=C/C(=O)N2CCC(C#N)CC2)C(C)(C)CCC1 | 50%
38 | CC1=C(/C=C/C(C)N2CCc3cc(C=O)ccc3C2)C(C)(C)CCC1 (stereo unspecified) | Non-Toxic
39 | C=CC(=O)Nc1ccc(CNC(=O)c2c(C)cccc2C)cc1 | Non-Toxic
40 | O=Cc1ccc(C(=O)N2CCN(c3cc(C(F)(F)F)cc(C(F)(F)F)c3)CC2)cc1 | Non-Toxic

molecular target: Rhodopsin (Bos taurus) (UniProt P02699); test: Binding affinity to bovine rhodopsin assessed as rate constant preincubated for 30 mins followed by […] addition and measured after 30 mins by UV-visible spectra method; settings: time 60.0 min
Summary of the method: (§3)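 Opsin from bovine rod outer segments diluted to ~20-25 μM in PBS with 1% N-dodecyl-β-maltoside. Bleached with 532 nm green light, then pre-incubated with compound for 30 min at room temperature. 9-cis-retinal added, equimolar to opsin. Isorhodopsin formation read at 485 nm over 0–29 min. One-phase association fit gives the pseudo-first-order k, compared with DMSO vehicle. At least three repeats.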

Chain of Rhodopsin (Bos taurus) (P02699 whole entry): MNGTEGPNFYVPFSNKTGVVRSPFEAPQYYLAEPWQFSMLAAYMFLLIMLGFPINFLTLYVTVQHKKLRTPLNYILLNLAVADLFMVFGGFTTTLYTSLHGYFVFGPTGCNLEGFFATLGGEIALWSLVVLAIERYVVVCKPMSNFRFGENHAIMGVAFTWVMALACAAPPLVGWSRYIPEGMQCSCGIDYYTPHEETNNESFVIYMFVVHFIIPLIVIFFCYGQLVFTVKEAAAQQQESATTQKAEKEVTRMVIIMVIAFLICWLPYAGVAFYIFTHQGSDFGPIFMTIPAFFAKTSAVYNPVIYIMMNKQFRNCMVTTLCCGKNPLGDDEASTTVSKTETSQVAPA

Row | Compound | K
41 | O=Cc1ccc(COC(=O)c2cc(C(F)(F)F)cc(C(F)(F)F)c2)cc1 | 0.44 min⁻¹
42 | O=C(O)c1ccc(COC(=O)c2cc(C(F)(F)F)cc(C(F)(F)F)c2)cc1 | 0.62 min⁻¹

organism: Bos taurus; test: Binding affinity to bovine opsin assessed as rate constant preincubated for 30 mins followed by […] addition and measured after 30 mins by UV-visible spectra method; settings: time 60.0 min; summary of the method: as §3

Row | Compound | K
43 | CC(=O)/C=C/C1=C(C)CCCC1(C)C [BETA-IONONE] | 0.2 min⁻¹
44 | NC(=O)c1ccc(N2CCN(C(=O)c3cc(C(F)(F)F)cc(C(F)(F)F)c3)CC2)cc1 | 0.62 min⁻¹
45 | CC1=C(CNc2ccc(C#N)cc2)C(C)(C)CCC1 | 0.31 min⁻¹
46 | Cc1cccc(C)c1-c1ccc(CNc2ccc(C(N)=O)cc2)o1 | 0.61 min⁻¹
47 | CC1=C(CNc2ccc(C(N)=O)cc2)C(C)(C)CCC1 | 0.59 min⁻¹
48 | O=Cc1ccc(N2CCN(C(=O)c3cc(C(F)(F)F)cc(C(F)(F)F)c3)CC2)cc1 | 0.41 min⁻¹
49 | CC1=C(/C=C/C(=O)N2CCC(C#N)CC2)C(C)(C)CCC1 | 0.63 min⁻¹
50 | C=CC(=O)Nc1ccc(CNC(=O)c2c(C)cccc2C)cc1 | 0.62 min⁻¹
51 | O=Cc1ccc(C(=O)N2CCN(c3cc(C(F)(F)F)cc(C(F)(F)F)c3)CC2)cc1 | 0.64 min⁻¹
